For 14 compounds, CC50, IC50 and selectivity ratio results are on record in ChEMBL document CHEMBL3826907, “Design, synthesis and anti-P. falciparum activity of pyrazolopyridine-sulfonamide derivatives” (Bioorg Med Chem, 2016).

The term IC50 denotes the concentration at which inhibition is half-maximal.

Data set [1] in a line: Cytotoxicity against african green monkey BGM cells after 24 hrs by MTT assay. It counts as cell-based. To be noted: chlorocebus aethiops, read-out: MLD50. The essentials: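 MTT (3 mg/mL) was added, the supernatant was removed after 3 h, and the dye was dissolved in DMSO. Read at 570 nm. MLD50 (minimal lethal dose for 50% of cells) taken from non-linear regression dose–response curves.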
In general terms: Formazan colour is commonly taken as a measure of viable cells.

For data set [2], the system named is Plasmodium falciparum. Description: Antimalarial activity against chloroquine/sulfadoxine-resistant Plasmodium falciparum W2 infected in human A+ erythrocytes assessed as reduction in parasite growth after 72 hrs by HRP2 detection based ELISA. The note with it: W2, 72 h. It counts as functional, organism-based. A digest of the protocol:
(§1)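 P. falciparum W2 cultured in human A+ erythrocytes in RPMI 1640 with human serum, sorbitol-synchronized to rings. Parasitemia 0.05%, hematocrit 1.5%. […] Three freeze-thaw cycles, then HRPII sandwich ELISA read at 450 nm. IC50 from non-linear regression dose–response curves, three separate experiments (±SD).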
A general note: An ELISA detects its analyte on a solid surface through an enzyme-linked reagent.

Data set [3] is described as follows: Selectivity index, ratio of MLD50 for african green monkey BGM cells to IC50 for chloroquine/sulfadoxine-resistant Plasmodium falciparum W2. The note with it: read-out: Selectivity Index. The data set is classed as toxicity, cell-based. A digest of the protocol: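 Selectivity index calculated from the BGM MLD50 (24 h MTT, 570 nm, non-linear regression) and the W2 IC50 (72 h HRPII ELISA in A+ erythrocytes).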

For data set [4], the system named is Plasmodium falciparum. Description: Antimalarial activity against chloroquine-resistant Plasmodium falciparum W2. It counts as functional, organism-based. The essentials: as §1
The test system of data set [5] is Plasmodium falciparum. Description: Antimalarial activity against chloroquine-resistant and mefloquine-sensitive Plasmodium falciparum W2 infected in human A+ erythrocytes after 72 hrs by HRP2 detection based ELISA. The data set is classed as functional, organism-based. The note with it: W2, 72 h. A digest of the protocol: as §1

Turning to `COc1ccc(S(=O)(=O)NCCCCNc2c(C#N)cnc3c2cnn3-c2ccccc2)cc1`, the CC50 at 24 h in data set [1] stood at 498 µM. The concentration for half-maximal inhibition (IC50) in data set [2] was 5 µM. Besides, in data set [3], the selectivity ratio stood at 99.6.
In the same order, the values of `N#Cc1cnc2c(cnn2-c2ccccc2)c1NCCCCN` are 503 µM, 5 µM and 101.
In the same order, the values of `CCOC(=O)c1cnc2c(cnn2-c2ccccc2)c1NCCCCNS(=O)(=O)c1ccccc1` are 822 µM, 6.52 µM and 126.
Taken in the same sequence, the figures for `N#Cc1cnc2c(cnn2-c2ccccc2)c1NCCCCNS(=O)(=O)c1ccccc1` were 248 µM, 4.2 µM and 59.
With `CCOC(=O)c1cnc2c(cnn2-c2ccccc2)c1NCCCCNS(=O)(=O)c1ccc(OC)cc1`, the CC50 at 24 h in data set [1] is 995 µM. In addition, the IC50 in data set [2] was 9.3 µM. For the same compound, the selectivity ratio in data set [3] is 107.
With `O=Cc1cn(-c2ccnc3cc(Cl)ccc23)nn1`, the IC50 in data set [4] turned out to be 1.4 µM.
For the compound `CCOC(=O)c1cnc2c(cnn2-c2ccccc2)c1NCCCCNS(=O)(=O)c1ccc(Cl)cc1`, in data set [1], the CC50 at 24 h is over 1000 µM. The IC50 in data set [2] is 3.6 µM. Besides, the selectivity ratio in data set [3] was over 278.
Taken in the same sequence, the figures for `Cc1ccc(S(=O)(=O)NCCCCNc2c(C#N)cnc3c2cnn3-c2ccccc2)cc1` were 682 µM, 3.6 µM and 189.
As for `N#Cc1cnc2c(cnn2-c2ccccc2)c1NCCCCNS(=O)(=O)c1ccc(Cl)cc1`, the CC50 at 24 h in data set [1] worked out at 418 µM. The IC50 in data set [2] was 7.5 µM. Also, in data set [3], the selectivity ratio turned out to be 55.7.
In the same order, the values of `N#Cc1cnc2c(cnn2-c2ccccc2)c1NCCCCNS(=O)(=O)c1ccc(F)cc1` are 508 µM, 9.3 µM and 54.6.
Consider `CCOC(=O)c1cnc2c(cnn2-c2ccccc2)c1NCCCCNS(=O)(=O)c1ccc(F)cc1`, for which the CC50 at 24 h in data set [1] amounted to 993 µM. For the same compound, in data set [2], the IC50 came out at 4.12 µM. Besides, the selectivity ratio in data set [3] was determined as 241.
In the same order, the values of `CCOC(=O)c1cnc2c(cnn2-c2ccccc2)c1NCCCCNS(=O)(=O)c1ccc(C)cc1` are 596 µM, 3.46 µM and 172.
Compound `Cc1cc(Nc2ccc3ccccc3c2)n2nc(C(F)(F)F)nc2n1` registered an IC50 in data set [5] of 0.023 µM.
With `COc1ncnc(NS(=O)(=O)c2ccc(N)cc2)c1OC` [SULFADOXINE], the CC50 at 24 h in data set [1] amounted to 310 µM. Besides, the IC50 in data set [2] was 15 µM. Further, the selectivity ratio in data set [3] amounted to 20.7.
